From ChEMBL document CHEMBL1124982, “Chemistry and structure-activity relationships of C-17 unsaturated 18-cycloalkyl and cycloalkenyl analogues of enisoprost. Identification of a promising new antiulcer prostaglandin” (1990)

How the values were obtained:
Canis familiaris = assay: Tested for gastric antisecretory activity in dogs by intrapouch administration; format: functional; conditions: Canis lupus familiaris, Stomach
Method in brief: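 Adult female beagles (6–11 kg) with Pavlov pouches; after a 30-min basal collection, drug given into the pouch via Thomas cannula in pH 7.4 isoosmotic phosphate buffer with up to 20% ethanol. Fed 10–12 oz canned food 30 min later. Gastric juice collected at 30-min intervals for 4 h; acid output = volume × acidity. Percent reduction from control over 2–5 doses, 2–7 dogs/dose. ED50 by linear regression, 95% limits by Fieller's method.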

Rattus norvegicus = assay: Tested for diarrheal side effects in rats by intragastric administration; format: functional; conditions: po
Method in brief: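 Adult male Charles River rats (210–230 g), individually housed, fasted 24 h with water ad libitum. Logarithmically graded prostaglandin doses given orally, N = 6–12 per group. Diarrhea scored all-or-none for 8 h after dosing. ED50 and 95% confidence intervals by logistic regression.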

What does the source list for `COC(=O)CC/C=C\CC[C@H]1C(=O)C[C@@H](O)[C@@H]1/C=C/C[C@@](C)(O)/C=C/C1=CCCCC1`?
ED50 (Canis familiaris): 0.3 µg/kg; ED50 (Rattus norvegicus): > 3160 µg/kg

Which ED50 (Canis familiaris) does the source give for `COC(=O)CC/C=C\CC[C@H]1C(=O)C[C@@H](O)[C@@H]1/C=C/C[C@@](C)(O)/C=C/C1CCC1` here?
Its ED50 is 0.05 µg/kg.

What about the ED50 (Rattus norvegicus) of the same compound?
Its ED50 is 530 µg/kg.

How did the ED50 (Canis familiaris) turn out when `COC(=O)CC/C=C\CC[C@H]1C(=O)C[C@@H](O)[C@@H]1/C=C/C[C@@](C)(O)/C=C/C1CC1` was run?
Its ED50 is 0.1 µg/kg.

And the ED50 (Rattus norvegicus)?
Its ED50 is 402 µg/kg.

Which results are given for `COC(=O)CC/C=C\CC[C@H]1C(=O)C[C@@H](O)[C@@H]1/C=C/C[C@@](C)(O)/C=C/C1=CCCC1`?
ED50 (Canis familiaris): 0.02 µg/kg; ED50 (Rattus norvegicus): > 3160 µg/kg

With `COC(=O)CC/C=C\CC[C@H]1C(=O)C[C@@H](O)[C@@H]1/C=C/C[C@@](C)(O)/C=C/C1(C)CC1` as the compound, how does the ED50 (Canis familiaris) read?
The ED50 was 0.02 µg/kg.

What about the ED50 (Rattus norvegicus) of the same compound?
Its ED50 is 1340 µg/kg.

With `COC(=O)CC/C=C\CC[C@H]1C(=O)C[C@@H](O)[C@@H]1/C=C/CC(C)(O)CCC1=CCCC1` (stereo partly specified) as the compound, how does the ED50 (Canis familiaris) read?
The ED50 was 0.1 µg/kg.

What about the ED50 (Rattus norvegicus) of the same compound?
The ED50 was 1180 µg/kg.

What does the source list for `COC(=O)CC/C=C\CC[C@H]1C(=O)C[C@@H](O)[C@@H]1/C=C/C[C@@](C)(O)/C=C/C1CCCC1`?
ED50 (Canis familiaris): 0.3 µg/kg; ED50 (Rattus norvegicus): 1950 µg/kg

Which ED50 (Canis familiaris) does the source give for `COC(=O)CC/C=C\CC[C@H]1C(=O)C[C@@H](O)[C@@H]1/C=C/C[C@@](C)(O)C#CC1=CCCC1` here?
Its ED50 is 2.8 µg/kg.

What about the ED50 (Rattus norvegicus) of the same compound?
The ED50 was > 3160 µg/kg.
